# Article PMC8906099 (Current Research in Parasitology & Vector-borne Diseases, 2021)
# Like-named read-outs stand apart in the source and are kept apart here.
# Tests used:
# [1] = system: trypomastigotes of T. cruzi (Sylvio X10/4 strain); experiment: Trypanocidal activity against trypomastigotes; type: cell-based; settings: Trypanosoma cruzi, 72 h, read-out: IC50 ± SD, trypomastigotes
# In short: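 Sylvio X10/4 trypomastigotes were taken from amastigote culture supernatant and seeded at 1 × 10^6 per well. Test compound was added at 0.19–100 μM (0.1% DMSO), with benznidazole (0.019–10 μM) and DMSO controls. Incubation was 72 h at 37 °C, 5% CO2. Viability was read with resazurin (40 μM in PBS), fluorescence 530/630 nm. IC50 came from sigmoid dose–response fits.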
# [2] = system: amastigotes of T. cruzi Brazil strain; experiment: Trypanocidal activity against intracellular amastigotes in C2C12 cells; type: cell-based; settings: Trypanosoma cruzi, C2C12, 72 h, read-out: IC50 ± SD, amastigotes
# In short: (§1)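 Trypomastigotes from C2C12 co-culture (DMEM, 10% FBS, 25 mM HEPES, pH 7.2) were seeded with C2C12 cells at a 1:15 infection rate. Test compound (0.19–100 μM, 2-fold, 0.1% DMSO) was added at the start. After 72 h at 37 °C, 5% CO2, cells were stained with DAPI 2 h and imaged confocally. Amastigote and host nuclei were told apart by size. IC50 came from sigmoid fits of the infection ratio normalised to controls. Mean ± SD, three experiments in triplicate.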
# [3] = system: amastigotes of T. cruzi CA-I/72 strain; experiment: as above; type: cell-based; settings: Trypanosoma cruzi, C2C12, 72 h, read-out: IC50 ± SD, amastigotes
# In short: as §1
# [4] = system: amastigotes of T. cruzi Sylvio X10/4 strain; experiment: as above; type: cell-based; settings: Trypanosoma cruzi, C2C12, 72 h, read-out: IC50 ± SD, amastigotes
# In short: as §1
# [5] = system: amastigotes of T. cruzi Sylvio X10/7 strain; experiment: as above; type: cell-based, Trypanosoma cruzi; settings: Trypanosoma cruzi, C2C12, 72 h, read-out: IC50 ± SD, amastigotes, Sylvio X10/7 strain, 72 h incubation
# In short: as §1
# [6] = system: intracellular amastigotes of T. cruzi CA-I/72 strain; experiment: Time-course study against intracellular amastigotes; type: cell-based; settings: Trypanosoma cruzi
# In short: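 CA-I/72 trypomastigotes were incubated with C2C12 cells for 48 h to form intracellular amastigotes. Test compound was then added (0.19–100 μM, 2-fold, 0.1% DMSO), with benznidazole and DMSO controls. Incubation ran 8, 12, 24 or 48 h at 37 °C, 5% CO2. Growth inhibition was read by DAPI high-content imaging. IC50 came from sigmoid fits of the normalised infection ratio. Time trend was tested by linear regression and ANOVA.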
# [7] = Time-course cytotoxicity in infected C2C12 cells; type: cell-based, murine; settings: mouse
# In short: (§2)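 This uses the CA-I/72 time-course infection format: a 48 h pre-infection of C2C12 cells, then test compound at 0.19–100 μM for 8, 12, 24 or 48 h, with DAPI imaging. Host viability was the total host cell count divided by the mean count of 0.1% DMSO controls. CC50 came from sigmoid fits. SI = CC50/IC50 against amastigotes at the matching time.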
# [8] = system: C2C12 cells infected with intracellular amastigotes of T. cruzi (CA-I/72 strain); experiment: Time-course cytotoxicity in infected C2C12 cells; type: cell-based, murine; settings: infected C2C12 vs amastigotes CA-I/72, time-course
# In short: as §2
# [9] = Cytotoxicity in infected C2C12 cells after 72 h; type: cell-based, murine; settings: mouse
# In short: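 C2C12 cells were infected with trypomastigotes (1:15) together with test compound (0.19–100 μM, 0.1% DMSO) for 72 h at 37 °C, 5% CO2. Host nuclei were counted by DAPI high-content imaging. Viability was the cell count relative to the DMSO-control mean. CC50 came from sigmoid fits. SI = CC50/IC50 against intracellular amastigotes of the same strain at 72 h.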
# [10] = Cytotoxicity in non-infected cells; type: cell-based, murine; settings: mouse, non-infected C2C12 cells
# In short: (§3)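 Non-infected C2C12 cells (5 × 10^4 per well) were plated for 24 h. Test compound (0.19–100 μM, 2-fold, 0.1% DMSO) was then added for 72 h at 37 °C. Controls were untreated, DMSO 0.4% and Triton 15%. After a PBS wash, MTT (2 mg/ml) was added for 4 h, and absorbance was read at 450 nm (reference 620 nm). CC50 came from sigmoid fits. SI = CC50/IC50 against CA-I/72 amastigotes at 72 h.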
# non-infected C2C12 cells = experiment: Cytotoxicity in non-infected cells; type: cell-based, murine; settings: non-infected C2C12 CC50 / IC50 amastigotes CA-I/72 strain, 72 h
# In short: as §3
# [11] = Cytotoxicity in non-infected cells; type: cell-based, monkey; settings: monkey, non-infected LLC-MK2 cells
# In short: (§4)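 LLC-MK2 monkey kidney cells, grown in RPMI with 10% FBS at 37 °C and 5% CO2, were plated and after 24 h exposed to test compound (0.19–100 μM, 2-fold dilutions, 0.1% DMSO) for 72 h at 37 °C. Controls were untreated cells, 0.4% DMSO and 15% Triton. After a PBS wash, MTT (2 mg/ml) was added for 4 h, and absorbance read at 450/620 nm. SI is CC50 divided by the 72 h CA-I/72 intracellular amastigote IC50.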
# [12] = system: non-infected LLC-MK2 cells; experiment: Cytotoxicity in non-infected cells; type: cell-based, monkey; settings: non-infected LLC-MK2 CC50 / IC50 amastigotes CA-I/72 strain, 72 h
# In short: as §4
# female BALB/c mice = experiment: Acute oral toxicity test in mice; type: in vivo; settings: for DA/TA (dead animals/total animals) / Mortality / Signs of toxicity: 14 days
# In short: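 Six-week-old female BALB/c mice (25–30 g), five per group. Single oral dose of 300 or 1,000 mg/kg test compound in Tween 80/ethanol/water (7:3:90), with a vehicle group. Clinical signs (ataxia, tremor, salivation, ptosis, seizures and others) watched continuously for 1 h, periodically over 24 h, then daily to day 14. Mortality recorded.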
# [13] = C2C12 cells infected with T. cruzi Brazil strain
# [14] = C2C12 cells infected with T. cruzi CA-I/72 strain
# [15] = C2C12 cells infected with T. cruzi Sylvio X10/4 strain
# [16] = C2C12 cells infected with T. cruzi Sylvio X10/7 strain
SMILES,IC50 [1],IC50 [2],IC50 [3],IC50 [4],IC50 [5],"IC50 ([6]; 8 h, read-out: IC50 ± SD)","IC50 ([6]; 12 h, read-out: IC50 ± SD)","IC50 ([6]; 24 h, read-out: IC50 ± SD)","IC50 ([6]; 48 h, read-out: IC50 ± SD)",CC50 at 8 h [7],CC50 at 12 h [7],CC50 at 24 h [7],CC50 at 48 h [7],"CC50 at 72 h [9, 13]","CC50 at 72 h [9, 14]","CC50 at 72 h [9, 15]","CC50 at 72 h [9, 16]",CC50 at 72 h [10],CC50 at 72 h [11],other results
"O=C(Cn1ccnc1[N+](=O)[O-])NCc1ccccc1 [BZ, benznidazole, reference compound]",1.16 ± 0.04 µM,1.28 ± 0.64 µM,2.02 ± 0.12 µM,4.12 ± 1.02 µM,1.19 ± 0.25 µM,> 10 µM,6.85 ± 1.56 µM,5.97 ± 1.2 µM,1.54 ± 0.36 µM,> 10 µM,3.98 ± 0.31 µM,3.48 ± 0.7 µM,0.27 ± 0.07 µM,> 10 µM,> 10 µM,> 10 µM,> 10 µM,37.9 ± 1.54 µM,168 ± 2.98 µM,IC50 ([6]; read-out: IC50 over the incubation times evaluated): 1.54 to 10 µM; SI (CC50/IC50) ([8]; 12 h): 0.58; SI (CC50/IC50) ([8]; 24 h): 0.58; SI (CC50/IC50) ([8]; 48 h): 0.17; SI (CC50/IC50) (non-infected C2C12 cells): 18.73; SI (CC50/IC50) [12]: 82.92
"COc1cc(/C=C/C(=O)CC(=O)/C=C/c2ccc(O)c(OC)c2)ccc1O [CUR, reference compound]",9.89 ± 0.51 µM,11.2 ± 1.05 µM,2.71 ± 0.47 µM,20 ± 2.61 µM,11.6 ± 4.93 µM,> 100 µM,> 100 µM,51.6 ± 1.26 µM,2.25 ± 0.65 µM,60.3 ± 1.54 µM,9.95 ± 1.17 µM,1.88 ± 0.17 µM,0.47 ± 0.09 µM,2.36 ± 1.24 µM,6.71 ± 0.7 µM,1.91 ± 0.02 µM,3.37 ± 1.33 µM,18 ± 0.42 µM,32.5 ± 0.49 µM,"Acute toxicity (general signs of toxicity or mortality) (female BALB/c mice; oral doses 300 and 1,000 mg/kg, 14-day period): no toxic effects; DA/TA (dead animals/total animals) (female BALB/c mice; single oral dose 300 mg/kg): 0/5; Mortality (female BALB/c mice; single oral dose 300 mg/kg): 0%; Signs of toxicity (female BALB/c mice; single oral dose 300 mg/kg): None; DA/TA (dead animals/total animals) (female BALB/c mice; single oral dose 1,000 mg/kg): 0/5; Mortality (female BALB/c mice; single oral dose 1,000 mg/kg): 0%; Signs of toxicity (female BALB/c mice; single oral dose 1,000 mg/kg): None"
